Results published in ChEMBL document CHEMBL1145786, “Synthesis and structure-activity relationship of alpha-sulfonylhydroxamic acids as novel, orally active matrix metalloproteinase inhibitors for the treatment of osteoarthritis” (J Med Chem, 2003).
Values belong to the molecule of their own block, whether it stands above or below them.

Assays:
[1] = target: T1, Matrix metalloproteinase-9 (Homo sapiens, UniProt P14780); experiment: In vitro inhibition of matrix metalloprotease-9
Method in brief: (§1)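 Each inhibitor concentration tested in triplicate. IC50 derived from a four-parameter logistic fit of the data within a single experiment, and the reported value is the mean of the triplicate values.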

[2] = target: T2, Disintegrin and metalloproteinase domain-containing protein 17 (Homo sapiens, UniProt P78536); experiment: In vitro inhibition against tumor necrosis factor alpha converting enzyme at 10 uM concentration
T2 sequence (P78536 whole entry, the tested form may be a part): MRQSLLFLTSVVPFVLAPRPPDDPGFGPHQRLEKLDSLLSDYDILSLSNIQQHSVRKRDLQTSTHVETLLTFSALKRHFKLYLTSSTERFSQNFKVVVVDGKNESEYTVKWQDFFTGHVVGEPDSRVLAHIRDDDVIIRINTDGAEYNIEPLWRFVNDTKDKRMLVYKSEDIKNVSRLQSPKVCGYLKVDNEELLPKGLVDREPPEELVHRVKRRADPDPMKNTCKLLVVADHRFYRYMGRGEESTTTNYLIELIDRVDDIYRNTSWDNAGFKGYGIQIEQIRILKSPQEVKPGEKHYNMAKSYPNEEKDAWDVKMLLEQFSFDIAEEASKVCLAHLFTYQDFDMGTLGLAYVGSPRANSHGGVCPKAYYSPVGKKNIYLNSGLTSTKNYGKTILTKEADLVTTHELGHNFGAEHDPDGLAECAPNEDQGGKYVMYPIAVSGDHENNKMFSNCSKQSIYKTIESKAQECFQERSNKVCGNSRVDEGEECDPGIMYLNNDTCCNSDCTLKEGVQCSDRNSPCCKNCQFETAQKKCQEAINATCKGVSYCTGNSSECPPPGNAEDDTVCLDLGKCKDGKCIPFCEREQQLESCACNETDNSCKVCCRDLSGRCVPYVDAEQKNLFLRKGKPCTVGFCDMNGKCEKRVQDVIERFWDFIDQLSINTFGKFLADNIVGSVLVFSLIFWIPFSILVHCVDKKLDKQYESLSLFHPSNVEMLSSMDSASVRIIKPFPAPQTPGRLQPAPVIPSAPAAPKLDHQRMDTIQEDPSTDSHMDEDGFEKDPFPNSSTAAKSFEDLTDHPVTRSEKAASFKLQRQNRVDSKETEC
Method in brief: (§2)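 Single-point enzyme inhibition at 10 µM inhibitor, reported as percent inhibition. Full dose-response curves were run only where inhibition reached at least 60% at 10 µM.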

Interstitial collagenase [3] = target: T3, Interstitial collagenase (Homo sapiens, UniProt P03956); experiment: In vitro inhibition of matrix metalloprotease-1
T3 sequence (P03956 whole entry): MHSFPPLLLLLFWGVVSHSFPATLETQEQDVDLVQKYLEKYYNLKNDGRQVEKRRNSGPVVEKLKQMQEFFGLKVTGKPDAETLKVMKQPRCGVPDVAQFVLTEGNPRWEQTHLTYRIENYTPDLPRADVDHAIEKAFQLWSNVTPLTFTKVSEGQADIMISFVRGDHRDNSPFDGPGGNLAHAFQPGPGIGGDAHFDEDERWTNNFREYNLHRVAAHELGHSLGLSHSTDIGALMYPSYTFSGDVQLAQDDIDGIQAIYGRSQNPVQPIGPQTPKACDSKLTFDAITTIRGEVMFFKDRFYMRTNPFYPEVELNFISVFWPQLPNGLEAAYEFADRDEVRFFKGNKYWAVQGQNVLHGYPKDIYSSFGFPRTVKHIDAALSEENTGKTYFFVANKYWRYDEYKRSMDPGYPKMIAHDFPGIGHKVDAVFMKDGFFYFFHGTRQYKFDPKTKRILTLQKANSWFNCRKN

Collagenase 3 [4] = target: T4, Collagenase 3 (Homo sapiens, UniProt P45452); experiment: In vitro inhibition of matrix metalloprotease-13
[5] = target: T5, Interstitial collagenase (Homo sapiens) (UniProt P03956); experiment: Inhibition of Matrix metalloprotease-1 at 10 uM; method in brief: as §2
T5 sequence (whole entry): T3 sequence (P03956 whole entry)

[6] = target: T2, Disintegrin and metalloproteinase domain-containing protein 17; experiment: Inhibition of Tumor necrosis factor alpha converting enzyme
[7] = target: T1, Matrix metalloproteinase-9; experiment: Inhibition of Matrix metalloprotease-9; method in brief: as §1
Collagenase 3 [8] = target: T4, Collagenase 3; experiment: Inhibition of Matrix metalloprotease-13
Mus musculus [9] = experiment: Compound was tested in vivo for inhibition using dialysis implant, value expressed relative to activity of CGS-27023 at dose 25 mg/kg(po)(53 +/- 4); format: functional
Method in brief: (§3)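 Groups of mice dosed orally at 25 mg/kg with drug or vehicle carrying an implanted enzyme-containing dialysis bag. After 1 h of exposure, bag retrieved, and enzyme activity inside measured spectrophotometrically against bags from vehicle-treated mice. Percent inhibition expressed relative to CGS-27023 (set as 1) run as standard.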

Interstitial collagenase [10] = target: T3, Interstitial collagenase; experiment: Inhibition of Matrix metalloprotease-1; method in brief: as §1
Mus musculus [11] = experiment: Compound was tested in vivo for inhibition using dialysis implant data, value expressed relative to activity of CGS-27023 at dose 25 mg/kg(po) (73 +/-4); format: functional; method in brief: as §3
Rattus norvegicus = experiment: Compound was tested in vivo for inhibition in rat sponge-wrapped cartilage model, value expressed relative to activity of CGS-27023 at dose 25 mg/kg (p.o.) in (52+/-4); format: functional; details: route oral
Method in brief: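 Oral dosing at 25 mg/kg once daily for 3 weeks, with CGS-27023 as comparator. Read-out was percent inhibition of degradation of bovine cartilage in the sponge-wrapped implant.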

Mus musculus [12] = experiment: Compound was tested in vivo for inhibition using dialysis implant, value expressed relative to activity of CGS-27023 at dose 25 mg/kg(po) (77+/-3); format: functional; method in brief: as §3
[13] = target: T2, Disintegrin and metalloproteinase domain-containing protein 17; experiment: Inhibition of Tumor necrosis factor alpha converting enzyme at 10 uM
Mus musculus [14] = experiment: Compound was tested in vivo for inhibition using dialysis implant, value expressed relative to activity of CGS-27023 at dose 25 mg/kg(po)(53 +/-4); format: functional; method in brief: as §3
Mus musculus [15] = experiment: Compound was tested in vivo for inhibition using dialysis implant, values expressed relative to activity of CGS-27023 at dose 25 mg/kg(po)(60 +/-4); format: functional; method in brief: as §3
Mus musculus [16] = experiment: Compound was tested in vivo for inhibition using dialysis implant, value expressed relative to activity of CGS-27023 at dose 25 mg/kg (p.o.) (66+/-4); format: functional; details: route oral; method in brief: as §3
Mus musculus [17] = experiment: Compound was tested in vivo for inhibition using dialysis implant, values expressed relative to activity of CGS-27023 at dose 25 mg/kg(po)(68 +/-3); format: functional; method in brief: as §3
Mus musculus [18] = experiment: Compound was tested in vivo for inhibition using dialysis implant data, value expressed relative to activity of CGS-27023 at dose 25 mg/kg(po)(67 +/-3); format: functional; method in brief: as §3
[19] = target: T1, Matrix metalloproteinase-9; experiment: Inhibition of Matrix metalloprotease-9 at 10 uM; method in brief: as §2
Mus musculus [20] = experiment: Compound was tested in vivo for inhibition using dialysis implant, value expressed relative to activity of CGS-27023 at dose 25 mg/kg(po) (66 +/- 4); format: functional; method in brief: as §3

T1 sequence (P14780 whole entry): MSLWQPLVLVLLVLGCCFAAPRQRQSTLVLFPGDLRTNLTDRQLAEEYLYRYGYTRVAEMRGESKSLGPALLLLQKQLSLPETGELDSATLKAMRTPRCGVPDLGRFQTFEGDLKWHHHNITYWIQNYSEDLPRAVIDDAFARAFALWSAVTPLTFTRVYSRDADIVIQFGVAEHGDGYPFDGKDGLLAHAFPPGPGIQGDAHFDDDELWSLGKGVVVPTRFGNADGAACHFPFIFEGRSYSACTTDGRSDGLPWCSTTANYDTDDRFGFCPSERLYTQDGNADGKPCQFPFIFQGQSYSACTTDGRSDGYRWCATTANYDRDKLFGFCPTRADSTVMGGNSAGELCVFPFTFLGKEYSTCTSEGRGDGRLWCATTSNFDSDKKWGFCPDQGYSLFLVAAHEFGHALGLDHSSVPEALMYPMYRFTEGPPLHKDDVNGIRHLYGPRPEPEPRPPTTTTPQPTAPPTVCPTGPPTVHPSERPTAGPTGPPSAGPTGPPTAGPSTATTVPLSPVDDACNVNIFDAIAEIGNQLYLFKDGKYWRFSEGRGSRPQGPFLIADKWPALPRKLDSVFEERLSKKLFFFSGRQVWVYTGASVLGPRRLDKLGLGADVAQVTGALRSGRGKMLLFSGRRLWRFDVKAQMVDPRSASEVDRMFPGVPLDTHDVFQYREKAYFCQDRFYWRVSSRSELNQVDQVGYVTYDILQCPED

Structure (SMILES): C#CCC(CC#C)(C(=O)NO)S(=O)(=O)c1ccc(OC)cc1
inhibition [2]: 20%

Structure (SMILES): CCN(CC)COc1ccc(CC(C)(C(=O)NO)S(=O)(=O)c2ccc(-c3ccco3)cc2)cc1 (centres undefined)
inhibition [2]: 45% | IC50 (Interstitial collagenase [3]): 14 nM | IC50 [1]: 4 nM | IC50 (Collagenase 3 [4]): 2 nM

Structure (SMILES): CCCCC(C(=O)NO)S(=O)(=O)c1ccc(OC)cc1 (centres undefined)
inhibition [2]: 54% | inhibition [5]: 8%

Structure (SMILES): CCCCCCCC[C@@](Cc1cccnc1)(C(=O)NO)S(=O)(=O)c1ccc(OC)cc1
IC50 [6]: 669 nM

Structure (SMILES): COc1ccc(S(=O)(=O)C(C)(Cc2cccnc2)C(=O)NO)cc1 (centres undefined)
inhibition [2]: 17%

Structure (SMILES): CCOc1ccc(S(=O)(=O)C(C)(Cc2ccc(OCCN(CC)CC)cc2)C(=O)NO)cc1 (centres undefined)
IC50 [7]: 11 nM | IC50 (Collagenase 3 [8]): 16 nM | inhibition in vivo at 25 mg/kg (Mus musculus [9]): 74% | IC50 (Interstitial collagenase [10]): 627 nM

Structure (SMILES): COc1ccc(S(=O)(=O)C(C)(Cc2ccc(OCCCN3CCN(c4cccc(Cl)c4)CC3)cc2)C(=O)NO)cc1 (centres undefined)
inhibition [2]: 40% | IC50 [1]: 7 nM | inhibition in vivo at 25 mg/kg (Mus musculus [11]): 72%

Structure (SMILES): COc1ccc(S(=O)(=O)C(C)(Cc2ccc(OCCN3CCCCC3)cc2)C(=O)NO)cc1 (centres undefined)
inhibition in vivo at 25 mg/kg (Rattus norvegicus): 69% | inhibition in vivo at 25 mg/kg (Mus musculus [12]): 78% | inhibition [2]: 41%

Structure (SMILES): CC(Cc1ccccc1)(C(=O)NO)S(=O)(=O)c1cccs1 (centres undefined)
inhibition [2]: 20% | IC50 (Interstitial collagenase [3]): 49 nM | IC50 [1]: 49 nM | IC50 (Collagenase 3 [4]): 37 nM

Structure (SMILES): COc1ccc(S(=O)(=O)C(C)(Cc2ccc(OCCN(C(C)C)C(C)C)cc2)C(=O)NO)cc1 (centres undefined)
inhibition [13]: 31%

Structure (SMILES): CC(Cc1ccc(OCCN2CCCCC2)cc1)(C(=O)NO)S(=O)(=O)c1cccs1 (centres undefined)
inhibition [2]: 51% | IC50 (Interstitial collagenase [3]): 99 nM | IC50 [1]: 79 nM | IC50 (Collagenase 3 [4]): 85 nM

Structure (SMILES): CCCCOc1ccc(S(=O)(=O)C(C)(Cc2ccc(OCCN3CCCCC3)cc2)C(=O)NO)cc1 (centres undefined)
inhibition [2]: 30% | IC50 [1]: 3 nM | inhibition in vivo at 25 mg/kg (Mus musculus [14]): 64%

Structure (SMILES): COc1ccc(S(=O)(=O)C(C)(Cc2ccccc2)C(=O)NO)cc1 (centres undefined)
inhibition [2]: 15%

Structure (SMILES): COc1ccc(S(=O)(=O)[C@](C)(Cc2ccc(OCCN3CCCCC3)cc2)C(=O)NO)cc1 (stereo in doubt; form 1)
inhibition in vivo at 25 mg/kg (Mus musculus [15]): 15% | IC50 (Interstitial collagenase [3]): 2530 nM | IC50 [1]: 112 nM

Structure (SMILES): CC(C)=CCC(CC=C(C)C)(C(=O)NO)S(=O)(=O)c1ccc(C)cc1
inhibition [2]: 36% | IC50 (Collagenase 3 [4]): 6 nM

Structure (SMILES): C=CCC(CC=C)(C(=O)NO)S(=O)(=O)c1ccc(OC)cc1
inhibition [2]: 7%

Structure (SMILES): COc1ccc(S(=O)(=O)C(C)(Cc2ccc(OCCN3CCOCC3)cc2)C(=O)NO)cc1 (centres undefined)
inhibition [2]: 47% | inhibition in vivo at 25 mg/kg (Mus musculus [18]): 48% | IC50 (Interstitial collagenase [3]): 413 nM | IC50 [1]: 21 nM

Structure (SMILES): COc1ccc(S(=O)(=O)C(C)(Cc2ccc(-c3ccccc3)cc2)C(=O)NO)cc1 (centres undefined)
inhibition [2]: 17%

Structure (SMILES): CCCCCCCCS(=O)(=O)C(C)(Cc1ccc(OCCN2CCCCC2)cc1)C(=O)NO (centres undefined)
inhibition [2]: 65% | IC50 (Interstitial collagenase [3]): 10 nM | IC50 [1]: 23 nM | IC50 (Collagenase 3 [4]): 55 nM

Structure (SMILES): CCCCCCCCCCCCC(C(=O)NO)S(=O)(=O)c1ccc(OC)cc1 (centres undefined)
inhibition [5]: 18%

Structure (SMILES): COc1ccc(S(=O)(=O)C(CCC(C)C)(Cc2cccnc2)C(=O)NO)cc1 (centres undefined)
inhibition [2]: 41%

Structure (SMILES): COc1ccc(S(=O)(=O)C(C(=O)NO)C(C)C)cc1 (centres undefined)
inhibition [19]: 27% | inhibition [2]: 52%

Structure (SMILES): COc1ccc(S(=O)(=O)C(C)(Cc2ccc(OCCN3CCCCCC3)cc2)C(=O)NO)cc1 (centres undefined)
inhibition in vivo at 25 mg/kg (Rattus norvegicus): 67% | inhibition [2]: 29% | inhibition in vivo at 25 mg/kg (Mus musculus [20]): 65%

Structure (SMILES): CCCCCCCCS(=O)(=O)C(C)(Cc1ccccc1)C(=O)NO (centres undefined)
inhibition [2]: 1%

Second part, led by results:

IC50 [1]: 8 nM
Structure (SMILES): COc1ccc(S(=O)(=O)C(C)(Cc2ccc3ccccc3c2)C(=O)NO)cc1 (centres undefined)

IC50 (Interstitial collagenase [3]): 1000 nM
Structure (SMILES): COc1ccc(S(=O)(=O)C(Cc2cccnc2)(CC(C)C)C(=O)NO)cc1 (centres undefined)
inhibition [2]: 42%

IC50 (Collagenase 3 [4]): 100 nM
Structure (SMILES): COc1ccc(S(=O)(=O)C(Cc2ccccc2)C(=O)NO)cc1 (centres undefined)

IC50 (Collagenase 3 [4]): 32 nM
Structure (SMILES): C#CCC(Cc1cccnc1)(C(=O)NO)S(=O)(=O)c1ccc(OC)cc1 (centres undefined)
inhibition [2]: 23%

IC50 (Interstitial collagenase [3]): 299 nM | IC50 [1]: 16 nM | IC50 (Collagenase 3 [4]): 12 nM
Structure (SMILES): COc1ccc(S(=O)(=O)C(C)(C/C=C/c2ccccc2)C(=O)NO)cc1 (centres undefined)
inhibition [2]: 65%

IC50 (Interstitial collagenase [3]): 10 nM
Structure (SMILES): COc1ccc(CS(=O)(=O)C(C)(Cc2ccccc2)C(=O)NO)cc1 (centres undefined)
inhibition [2]: 3%

inhibition [5]: 30%
Structure (SMILES): CCCC(CCC)(C(=O)NO)S(=O)(=O)c1ccc(OC)cc1
inhibition [2]: 24%

IC50 [1]: 13 nM | IC50 (Collagenase 3 [4]): 15 nM
Structure (SMILES): CCN(CC)CCOc1ccc(CC(C)(C(=O)NO)S(=O)(=O)c2ccc(OC)cc2)cc1 (centres undefined)
inhibition in vivo at 25 mg/kg (Mus musculus [16]): 68% | inhibition [2]: 39%

IC50 (Interstitial collagenase [3]): 154 nM | IC50 [1]: 5 nM
Structure (SMILES): COc1ccc(S(=O)(=O)[C@](C)(Cc2ccc(OCCN3CCCCC3)cc2)C(=O)NO)cc1 (stereo in doubt; form 2)
inhibition in vivo at 25 mg/kg (Mus musculus [17]): 69%

IC50 [1]: 0.5 nM
Structure (SMILES): COc1ccc(S(=O)(=O)C(CC=C(C)C)(CC=C(C)C)C(=O)NO)cc1

inhibition [19]: 88%
Structure (SMILES): CCCC[C@@](Cc1cccnc1)(C(=O)NO)S(=O)(=O)c1ccc(OC)cc1
IC50 [6]: 764 nM
